Legend:
hERG (KCNH2) = hERG (KCNH2) (Homo sapiens, UniProt Q12809); assay: Inhibition of human ERG at 10 uM by cell-based electrophysiology assay
[1] = Metabolic stability in human liver microsomes assessed as parent compound metabolism after 30 mins by LC-MS analysis; assay type: ADME, Microsome; settings: read-out: Drug metabolism
Outline: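 Test compound at 10 μM with pooled mixed-gender human liver microsomes (1 mg/mL protein), NADPH 1 mM, UDPGA 2.5 mM and MgCl2 3 mM in 10 mM PBS at 37 °C for 0 and 30 min. Controls omit NADPH/UDPGA. Compound remaining measured by LC–MS; reported as percent of parent metabolized at 30 min.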

[2] = Metabolic stability in mouse liver microsomes assessed as parent compound metabolism after 30 mins by LC-MS analysis; assay type: ADME, Microsome; settings: read-out: Drug metabolism
Outline: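 Male CD1 mouse liver microsomes (1 mg/mL protein) incubated with 10 μM compound plus NADPH 1 mM, UDPGA 2.5 mM and MgCl2 3 mM in 10 mM PBS at 37 °C for 0 and 30 min. NADPH/UDPGA-free controls included. LC–MS quantitation of remaining compound; reported as percent parent metabolized after 30 min.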

Aurora kinase A = molecular target: T1, Aurora kinase A (Homo sapiens, UniProt O14965); assay: Inhibition of GST-tagged human Aurora A kinase expressed in baculovirus system
T1 sequence (O14965 whole entry): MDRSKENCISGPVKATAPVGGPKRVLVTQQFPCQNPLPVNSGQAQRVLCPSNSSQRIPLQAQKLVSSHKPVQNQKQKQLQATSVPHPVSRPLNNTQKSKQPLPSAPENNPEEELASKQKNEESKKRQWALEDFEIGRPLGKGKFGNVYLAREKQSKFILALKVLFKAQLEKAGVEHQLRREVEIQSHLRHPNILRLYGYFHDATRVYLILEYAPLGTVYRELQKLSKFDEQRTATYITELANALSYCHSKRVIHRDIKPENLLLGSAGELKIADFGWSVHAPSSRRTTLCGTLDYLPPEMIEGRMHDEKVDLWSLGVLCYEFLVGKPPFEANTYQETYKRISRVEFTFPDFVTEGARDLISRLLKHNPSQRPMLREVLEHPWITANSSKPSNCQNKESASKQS

SW-620 = assay: cells; settings: Homo sapiens, SW-620, 72 h
[3] = Binding affinity to FLT3 ITD mutant
[4] = molecular target: T2, Receptor-type tyrosine-protein kinase FLT3 (Homo sapiens, UniProt P36888)
T2 sequence (P36888 whole entry): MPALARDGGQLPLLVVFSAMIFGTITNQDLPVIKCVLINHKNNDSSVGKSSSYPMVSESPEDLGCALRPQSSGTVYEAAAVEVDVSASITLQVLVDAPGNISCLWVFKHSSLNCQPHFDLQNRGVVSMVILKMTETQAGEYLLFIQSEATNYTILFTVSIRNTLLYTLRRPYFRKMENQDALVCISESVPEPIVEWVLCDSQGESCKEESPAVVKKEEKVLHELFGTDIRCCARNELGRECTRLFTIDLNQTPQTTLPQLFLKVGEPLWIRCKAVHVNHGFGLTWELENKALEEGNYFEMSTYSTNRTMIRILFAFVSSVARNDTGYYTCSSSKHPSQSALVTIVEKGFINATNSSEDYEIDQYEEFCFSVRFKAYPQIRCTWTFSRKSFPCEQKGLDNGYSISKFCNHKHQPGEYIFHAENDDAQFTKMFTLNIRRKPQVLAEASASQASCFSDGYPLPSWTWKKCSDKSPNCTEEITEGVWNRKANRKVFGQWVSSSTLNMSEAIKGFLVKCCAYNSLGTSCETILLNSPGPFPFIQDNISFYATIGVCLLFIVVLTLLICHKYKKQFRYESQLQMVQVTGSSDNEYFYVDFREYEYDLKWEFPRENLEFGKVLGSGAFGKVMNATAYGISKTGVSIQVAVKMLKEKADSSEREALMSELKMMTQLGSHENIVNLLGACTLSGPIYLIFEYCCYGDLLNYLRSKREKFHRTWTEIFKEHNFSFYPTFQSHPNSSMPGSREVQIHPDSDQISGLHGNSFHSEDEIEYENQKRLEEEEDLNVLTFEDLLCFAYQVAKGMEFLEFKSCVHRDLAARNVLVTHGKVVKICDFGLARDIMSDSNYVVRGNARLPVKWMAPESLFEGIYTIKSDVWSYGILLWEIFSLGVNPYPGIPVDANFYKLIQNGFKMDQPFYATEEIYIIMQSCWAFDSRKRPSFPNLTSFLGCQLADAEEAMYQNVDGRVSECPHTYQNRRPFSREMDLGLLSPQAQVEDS

Chain of hERG (KCNH2) (Q12809 whole entry): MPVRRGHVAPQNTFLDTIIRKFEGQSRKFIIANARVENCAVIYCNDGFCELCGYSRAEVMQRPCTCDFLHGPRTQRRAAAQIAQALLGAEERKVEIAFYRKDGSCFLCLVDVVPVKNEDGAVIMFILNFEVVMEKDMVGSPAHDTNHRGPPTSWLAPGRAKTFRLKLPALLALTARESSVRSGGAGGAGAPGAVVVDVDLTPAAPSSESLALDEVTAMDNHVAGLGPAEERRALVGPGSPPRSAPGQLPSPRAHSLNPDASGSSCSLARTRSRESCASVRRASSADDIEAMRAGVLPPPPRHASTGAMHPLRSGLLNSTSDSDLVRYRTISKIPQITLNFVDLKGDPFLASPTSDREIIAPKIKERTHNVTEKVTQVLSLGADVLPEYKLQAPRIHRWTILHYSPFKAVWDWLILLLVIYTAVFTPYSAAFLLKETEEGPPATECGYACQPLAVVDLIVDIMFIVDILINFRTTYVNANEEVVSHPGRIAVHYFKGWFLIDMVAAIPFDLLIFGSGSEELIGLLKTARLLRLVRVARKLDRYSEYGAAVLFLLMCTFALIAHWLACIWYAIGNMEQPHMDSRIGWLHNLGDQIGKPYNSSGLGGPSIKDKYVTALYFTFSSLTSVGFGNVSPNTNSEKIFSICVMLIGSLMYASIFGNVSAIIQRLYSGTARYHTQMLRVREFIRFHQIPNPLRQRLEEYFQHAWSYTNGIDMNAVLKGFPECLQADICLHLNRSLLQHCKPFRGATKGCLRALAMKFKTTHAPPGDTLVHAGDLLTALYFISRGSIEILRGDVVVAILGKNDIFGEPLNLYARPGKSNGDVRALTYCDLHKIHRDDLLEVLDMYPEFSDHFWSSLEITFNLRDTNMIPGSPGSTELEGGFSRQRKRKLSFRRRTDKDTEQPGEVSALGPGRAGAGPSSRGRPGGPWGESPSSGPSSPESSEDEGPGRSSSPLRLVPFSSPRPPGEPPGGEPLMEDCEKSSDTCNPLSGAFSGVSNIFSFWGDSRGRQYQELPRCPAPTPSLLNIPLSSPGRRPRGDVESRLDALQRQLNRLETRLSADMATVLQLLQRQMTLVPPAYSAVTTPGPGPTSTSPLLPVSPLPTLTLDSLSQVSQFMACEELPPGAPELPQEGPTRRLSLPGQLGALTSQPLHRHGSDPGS

| SMILES | inhibition at 10 µM (hERG (KCNH2)) | metabolised at 0.5 h [1] | metabolised at 0.5 h [2] | IC50 (Aurora kinase A) | GI50 (SW-620) | Kd [3] | Kd [4] |
| --- | --- | --- | --- | --- | --- | --- | --- |
| Cc1cc(CN2CCN(c3c(Cl)cnc4nc(-c5cccc(CN(C)C)c5)[nH]c34)CC2)no1 | 85% | 36% | 29% | 54 nM | 840 nM |  |  |
| Cc1cc(CN2CCN(c3c(Br)cnc4nc(-c5csnn5)[nH]c34)CC2)no1 |  |  |  | 600 nM | 20000 nM |  |  |
| Cc1cc(CN2CCN(c3c(Cl)cnc4nc(-c5ccc(N6CCN(C)CC6)cc5)[nH]c34)CC2)no1 |  | 89% | 25% |  | 570 nM |  |  |
| COCCN1CCN(c2ccc(-c3nc4ncc(Br)c(N5CCN(Cc6cc(C)on6)CC5)c4[nH]3)cc2)CC1 | 54% | 69% | 66% | 12 nM | 1000 nM |  |  |
| CCN1CCN(c2ccc(-c3nc4c(N5CCN(Cc6cc(C)on6)CC5)c(Cl)cnc4[nH]3)cc2)CC1 | 68% | 72% | 37% | 6 nM | 461 nM |  |  |
| Cc1cc(CN2CCN(c3c(Br)cnc4[nH]c(-c5cncn5C)nc34)CC2)no1 |  |  |  | 15 nM | 2180 nM | 62 nM | 14 nM |
| Cc1nn(C)cc1-c1nc2ncc(Cl)c(N3CCN(Cc4nonc4C)CC3)c2[nH]1 | 50% | 54% | 91% | 6 nM | 250 nM |  |  |
| CCn1cc(-c2nc3ncc(Cl)c(N4CCN(Cc5cc(C)on5)CC4)c3[nH]2)cn1 | 51% | 22% | 16% | 41 nM | 2180 nM |  |  |
| Cc1nn(C)cc1-c1nc2c(N3CCN(Cc4ncn(C)n4)CC3)c(Cl)cnc2[nH]1 | 14% | 24% | 97% | 93 nM | 3140 nM |  |  |
| Cc1cc(CN2CCN(c3c(Cl)cnc4[nH]c(-c5cn(C)nc5C5CC5)nc34)CC2)no1 |  | 64% | 80% | 4 nM |  |  |  |
| Cc1cc(CN2CCN(c3c(Cl)cnc4[nH]c(-c5ccoc5)nc34)CC2)no1 |  |  |  | 68 nM | 6500 nM |  |  |
| Cc1cc(CN2CCN(c3c(Br)cnc4nc(-c5nc(C)oc5C)[nH]c34)CC2)no1 |  |  |  | 2200 nM | 4570 nM |  |  |
| Cc1cc(CN2CCN(c3c(Cl)cnc4[nH]c(-c5cnn(CC(F)F)c5)nc34)CC2)no1 | 82% | 0% | 12% | 45 nM | 1600 nM |  |  |
| Cc1cc(CN2CCN(c3c(Cl)cnc4nc(-c5ccn(C)n5)[nH]c34)CC2)no1 |  |  |  | 118 nM | 2600 nM |  |  |
| Cc1cc(CN2CCN(c3c(Cl)cnc4nc(-c5ccc(N6CCN(C)CC6)c(F)c5)[nH]c34)CC2)no1 | 37% | 68% | 20% | 11 nM | 380 nM |  |  |
| Cc1cc(CN2CCN(c3c(Cl)cnc4[nH]c(-c5cccc(OCCN(C)C)c5)nc34)CC2)no1 | 88% | 18% | 23% | 130 nM | 850 nM |  |  |
| Cc1cc(CN2CCN(c3c(Br)cnc4nc(-c5ccc(N6CCN(C)CC6)cc5)[nH]c34)CC2)no1 | 75% | 86% | 36% |  |  | 4.9 nM | 1.2 nM |
| Cc1cc(CN2CCN(c3c(Cl)cnc4[nH]c(-c5ccc(N6CCN(C)CC6)cc5F)nc34)CC2)no1 | 81% | 99% | 65% | 87 nM | 7500 nM |  |  |
| Cc1cc(CN2CCN(c3c(Cl)cnc4nc(-c5nccn5C)[nH]c34)CC2)no1 |  |  |  | 564 nM | 16300 nM |  |  |
| Cc1nc(CN2CCN(c3c(Cl)cnc4[nH]c(-c5cn(C)nc5C)nc34)CC2)no1 |  | 20% | 58% |  |  |  |  |
| Cc1nn(C)cc1-c1nc2c(N3CCN(Cc4ncon4)CC3)c(Cl)cnc2[nH]1 |  | 22% | 67% |  |  |  |  |
| Cc1nn(C)cc1-c1nc2ncc(Cl)c(N3CCN(Cc4cnccn4)CC3)c2[nH]1 | 23% | 76% | 99% | 27 nM | 1090 nM |  |  |
| Cc1cc(CN2CCN(c3c(Cl)cnc4[nH]c(-c5cnn(C(C)C)c5)nc34)CC2)no1 | 71% | 17% | 30% | 35 nM | 2220 nM |  |  |
| Cc1cc(CN2CCN(c3c(Cl)cnc4nc(-c5cccc(CN6CCOCC6)c5)[nH]c34)CC2)no1 | 15% | 71% | 69% | 47 nM | 113 nM |  |  |
| Cc1cc(CN2CCN(c3c(Cl)cnc4[nH]c(-c5cnn(C)c5)nc34)CC2)no1 |  |  |  | 45 nM | 1800 nM | 66 nM | 12 nM |
| Cc1cc(CN2CCN(c3c(Cl)cnc4nc(-c5ccnn5C)[nH]c34)CC2)no1 |  |  |  | 147 nM | 3190 nM |  |  |
| CC(=O)N1CCN(c2ccc(-c3nc4ncc(Br)c(N5CCN(Cc6cc(C)on6)CC5)c4[nH]3)cc2)CC1 | 92% | 94% | 25% | 9 nM | 758 nM |  |  |
| Cc1cc(CN2CCN(c3c(Cl)cnc4nc(-c5cc(C)on5)[nH]c34)CC2)no1 |  |  |  | 434 nM | 1150 nM |  |  |
| Cc1cc(CN2CCN(c3c(Br)cnc4[nH]c(-c5ccc(N6CCOCC6)cc5)nc34)CC2)no1 |  | 99% | 50% | 7 nM | 860 nM |  |  |

From ChEMBL document CHEMBL2203264, “Optimization of imidazo[4,5-b]pyridine-based kinase inhibitors: identification of a dual FLT3/Aurora kinase inhibitor as an orally bioavailable preclinical development candidate for the treatment of acute myeloid leukemia” (J Med Chem, 2012)
